Measurements taken from ChEMBL document CHEMBL1667789, “Synthesis of 4H-chromene, coumarin, 12H-chromeno[2,3-d]pyrimidine derivatives and some of their antimicrobial and cytotoxicity activities” (2011).
The source made the active and inactive calls. No cut-off for these calls is given here.

Experiments:
[1] = system: Escherichia coli; experiment: Antimicrobial activity against Escherichia coli ATCC 14169 at 25 ug/ml by agar diffusion method; assay type: functional; conditions: for zone of inhibition at 25 µg/mL: read-out: DIZ
Procedure, shortened: (§1)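 Agar diffusion on Mueller-Hinton agar. Bacterial strains came from the NODCAR Microbiology laboratory culture collection. Ampicillin was the reference standard.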

[2] = system: Bordetella bronchiseptica; experiment: Antimicrobial activity against Bordetella bronchiseptica ATCC 4617 at 25 ug/ml by agar diffusion method; assay type: functional; conditions: for zone of inhibition at 25 µg/mL: read-out: DIZ; procedure, shortened: as §1
[3] = system: Saccharomyces cerevisiae; experiment: Antifungal activity against Saccharomyces cerevisiae ATCC 9080 at 25 ug/ml by agar diffusion method; assay type: functional; conditions: for zone of inhibition at 25 µg/mL: read-out: DIZ
Procedure, shortened: (§2)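 Agar diffusion on Sabouraud's agar. Fungal strains came from the NODCAR Microbiology laboratory culture collection. Mycostatine was the reference standard.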

[4] = system: Bacillus pumilus; experiment: Antimicrobial activity against Bacillus pumilus ATCC 14884 at 25 ug/ml by agar diffusion method; assay type: functional; conditions: for zone of inhibition at 25 µg/mL: read-out: DIZ; procedure, shortened: as §1
[5] = system: Staphylococcus aureus; experiment: Antimicrobial activity against Staphylococcus aureus ATCC 29737 at 25 ug/ml by agar diffusion method; assay type: functional; conditions: for zone of inhibition at 25 µg/mL: read-out: DIZ; procedure, shortened: as §1
[6] = system: Staphylococcus epidermidis; experiment: Antimicrobial activity against Staphylococcus epidermidis ATCC 12228 at 25 ug/ml by agar diffusion method; assay type: functional; conditions: for zone of inhibition at 25 µg/mL: read-out: DIZ; procedure, shortened: as §1
[7] = system: Candida albicans; experiment: Antifungal activity against Candida albicans ATCC 10231 at 25 ug/ml by agar diffusion method; assay type: functional; conditions: for zone of inhibition at 25 µg/mL: read-out: DIZ; procedure, shortened: as §2
[8] = system: Bacillus subtilis; experiment: Antimicrobial activity against Bacillus subtilis ATCC 6633 at 25 ug/ml by agar diffusion method; assay type: functional; conditions: for zone of inhibition at 25 µg/mL: read-out: DIZ; procedure, shortened: as §1
[9] = system: MCF7; experiment: Cytotoxicity against human MCF7 cells; assay type: functional, cell-based
Procedure, shortened: (§3)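 Human tumour lines were MCF-7 (breast adenocarcinoma) and HCT (described as lung carcinoma). Cytotoxicity was read by a cell viability assay, with IC50 derived from it.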

[10] = system: Cancer cell lines; experiment: Cytotoxicity against human Lung cancer cells; assay type: functional, cell-based; procedure, shortened: as §3

Molecule | diameter of the inhibition zone (DIZ) [1] | diameter of the inhibition zone (DIZ) [2] | diameter of the inhibition zone (DIZ) [3] | diameter of the inhibition zone (DIZ) [4] | diameter of the inhibition zone (DIZ) [5] | diameter of the inhibition zone (DIZ) [6] | diameter of the inhibition zone (DIZ) [7] | diameter of the inhibition zone (DIZ) [8] | zone of inhibition at 25 µg/mL [1] [mm] | zone of inhibition at 25 µg/mL [2] [mm] | zone of inhibition at 25 µg/mL [3] [mm] | zone of inhibition at 25 µg/mL [4] [mm] | zone of inhibition at 25 µg/mL [5] [mm] | zone of inhibition at 25 µg/mL [6] [mm] | zone of inhibition at 25 µg/mL [7] [mm] | zone of inhibition at 25 µg/mL [8] [mm] | inhibition zone (IZ) [3] [mm] | Activity [9] | Activity [10]
CCN(CC)c1ccc2c(c1)OC(N)=C(C#N)C2c1ccc(Br)cc1 (stereo unspecified) | inactive | inactive | inactive | inactive | inactive | inactive | inactive | inactive | – | – | – | – | – | – | – | – | – | – | –
CCN(CC)c1ccc2c(c1)Oc1nc(C)[nH]c(=O)c1C2c1ccc(Cl)cc1 (stereo unspecified) | inactive | inactive | inactive | inactive | inactive | inactive | inactive | inactive | – | – | – | – | – | – | – | – | – | – | –
CCN(CC)c1ccc2c(-c3ccc(Cl)cc3)c(C#N)c(=O)oc2c1 | inactive | inactive | inactive | inactive | inactive | inactive | inactive | inactive | – | – | – | – | – | – | – | – | – | – | –
CCN(CC)c1ccc2c(c1)Oc1ncn(N)c(=N)c1C2c1ccc(Br)cc1 (stereo unspecified) | – | – | – | – | – | – | – | – | 16 | 21 | 22 | 25 | 24 | 22 | 15 | 15 | – | – | –
NYSTATIN | – | – | – | – | – | – | – | – | – | – | – | – | – | – | – | – | 24 | – | –
CCO/C=N/C1=C(C#N)C(c2ccc(Br)cc2)c2ccc(N(CC)CC)cc2O1 (stereo unspecified) | inactive | inactive | inactive | inactive | inactive | inactive | inactive | inactive | – | – | – | – | – | – | – | – | – | – | –
CCN(CC)c1ccc2c(c1)OC(/N=C/N(C)C)=C(C#N)C2c1ccc(Cl)cc1 (stereo unspecified) | inactive | inactive | inactive | inactive | inactive | inactive | inactive | inactive | – | – | – | – | – | – | – | – | – | – | –
CCN(CC)c1ccc2c(c1)OC(/N=C/c1ccccc1)=C(C#N)C2c1ccc(Cl)cc1 (stereo unspecified) | inactive | inactive | inactive | inactive | inactive | inactive | inactive | inactive | – | – | – | – | – | – | – | – | – | – | –
CCN(CC)c1ccc2c(c1)Oc1ncn(N)c(=N)c1C2c1ccc(Cl)cc1 (stereo unspecified) | – | – | – | – | – | – | – | – | 17 | 22 | 24 | 27 | 26 | 24 | 16 | 17 | – | – | –
CCN(CC)c1ccc2c(c1)Oc1ncnc(N)c1C2c1ccc(Cl)cc1 (stereo unspecified) | – | – | – | – | – | – | – | – | 20 | 21 | 20 | 25 | 25 | 24 | 15 | 21 | – | – | –
CCOC(=O)C1=C(N)Oc2cc(N(CC)CC)ccc2C1c1ccc(F)cc1 (stereo unspecified) | inactive | inactive | inactive | inactive | – | – | inactive | inactive | – | – | – | – | 14 | 14 | – | – | – | – | –
CCN(CC)c1ccc2c(c1)Oc1ncn(C)c(=N)c1C2c1ccc(Cl)cc1 (stereo unspecified) | – | – | – | – | – | – | – | – | 21 | 20 | 20 | 25 | 24 | 25 | 14 | 21 | – | – | –
CCN(CC)c1ccc2c(c1)OC(N)=C(C#N)C2c1ccc(F)cc1 (stereo unspecified) | inactive | inactive | inactive | inactive | inactive | inactive | inactive | inactive | – | – | – | – | – | – | – | – | – | Not toxic | Not toxic
CCOC(=O)C1=C(N)Oc2cc(N(CC)CC)ccc2C1c1ccc(Cl)cc1 (stereo unspecified) | inactive | inactive | inactive | inactive | inactive | inactive | inactive | inactive | – | – | – | – | – | – | – | – | – | – | –
CCN(CC)c1ccc2c(-c3ccc(Br)cc3)c(C#N)c(=O)oc2c1 | inactive | inactive | inactive | inactive | inactive | inactive | inactive | inactive | – | – | – | – | – | – | – | – | – | – | –
CCN(CC)c1ccc2c(c1)OC(N(C(C)=O)C(C)=O)=C(C#N)C2c1ccc(Cl)cc1 (stereo unspecified) | inactive | inactive | inactive | inactive | inactive | inactive | inactive | inactive | – | – | – | – | – | – | – | – | – | – | –
CCN(CC)c1ccc2c(c1)OC(/N=C/N)=C(C#N)C2c1ccc(Cl)cc1 (stereo unspecified) | inactive | inactive | inactive | inactive | inactive | inactive | inactive | inactive | – | – | – | – | – | – | – | – | – | – | –
CCN(CC)c1ccc2c(-c3ccc(F)cc3)c(C#N)c(=O)oc2c1 | inactive | inactive | inactive | inactive | – | – | inactive | inactive | – | – | – | – | 13 | 14 | – | – | – | – | –
CC1(C)S[C@@H]2[C@H](NC(=O)[C@H](N)c3ccccc3)C(=O)N2[C@H]1C(=O)O [AMPICILLIN] | – | – | – | – | – | – | – | – | 25 | 24 | – | 20 | 26 | 25 | – | 25 | – | – | –
CCN(CC)c1ccc2c(c1)OC(N)=C(C#N)C2c1ccc(Cl)cc1 (stereo unspecified) | inactive | inactive | inactive | inactive | – | – | inactive | inactive | – | – | – | – | 14 | 15 | – | – | – | – | –
CCO/C=N/C1=C(C#N)C(c2ccc(Cl)cc2)c2ccc(N(CC)CC)cc2O1 (stereo unspecified) | inactive | inactive | inactive | inactive | inactive | inactive | inactive | inactive | – | – | – | – | – | – | – | – | – | – | –
CCOC(=O)C1=C(N)Oc2cc(N(CC)CC)ccc2C1c1ccc(Br)cc1 (stereo unspecified) | inactive | inactive | inactive | inactive | inactive | inactive | inactive | inactive | – | – | – | – | – | – | – | – | – | Not toxic | Not toxic
